Results reported in ChEMBL document CHEMBL3286381 (J Med Chem, 2014).
pIC50, pKi: −log10 of the molar value. Active and inactive are the calls of the source. The calls are words filed in the database; no cut-off is given here.

Columns and labels:
[1] = target: P2Y purinoceptor 1 (Homo sapiens) (UniProt P47900); assay: Agonist activity at human P2Y1 receptor expressed in human 1321N1 cells assessed as increase of intracellular calcium level up to 10 uM after 30 mins using fura-2 AM by fluorescence assay; format: functional, cell-based
P2Y purinoceptor 1 (Homo sapiens), sequence (P47900 whole entry): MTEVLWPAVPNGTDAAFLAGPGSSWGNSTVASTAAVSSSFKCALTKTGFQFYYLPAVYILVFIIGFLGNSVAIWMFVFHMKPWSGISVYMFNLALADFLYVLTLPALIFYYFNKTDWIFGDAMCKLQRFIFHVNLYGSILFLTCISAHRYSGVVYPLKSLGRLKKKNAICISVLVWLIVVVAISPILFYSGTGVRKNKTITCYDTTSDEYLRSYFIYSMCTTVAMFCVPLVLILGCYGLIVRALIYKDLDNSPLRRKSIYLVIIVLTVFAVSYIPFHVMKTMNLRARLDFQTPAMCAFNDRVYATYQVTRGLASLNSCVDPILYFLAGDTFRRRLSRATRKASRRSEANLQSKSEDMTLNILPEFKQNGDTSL

[2] = target: T1, Ectonucleotide pyrophosphatase/phosphodiesterase family member 1 (Homo sapiens) (UniProt P22413); assay: Inhibition of NPP1 in human HTB-85 cells using pNP-TMP as substrate at 100 uM after 20 mins […]; format: cell-based
T1 sequence (whole entry): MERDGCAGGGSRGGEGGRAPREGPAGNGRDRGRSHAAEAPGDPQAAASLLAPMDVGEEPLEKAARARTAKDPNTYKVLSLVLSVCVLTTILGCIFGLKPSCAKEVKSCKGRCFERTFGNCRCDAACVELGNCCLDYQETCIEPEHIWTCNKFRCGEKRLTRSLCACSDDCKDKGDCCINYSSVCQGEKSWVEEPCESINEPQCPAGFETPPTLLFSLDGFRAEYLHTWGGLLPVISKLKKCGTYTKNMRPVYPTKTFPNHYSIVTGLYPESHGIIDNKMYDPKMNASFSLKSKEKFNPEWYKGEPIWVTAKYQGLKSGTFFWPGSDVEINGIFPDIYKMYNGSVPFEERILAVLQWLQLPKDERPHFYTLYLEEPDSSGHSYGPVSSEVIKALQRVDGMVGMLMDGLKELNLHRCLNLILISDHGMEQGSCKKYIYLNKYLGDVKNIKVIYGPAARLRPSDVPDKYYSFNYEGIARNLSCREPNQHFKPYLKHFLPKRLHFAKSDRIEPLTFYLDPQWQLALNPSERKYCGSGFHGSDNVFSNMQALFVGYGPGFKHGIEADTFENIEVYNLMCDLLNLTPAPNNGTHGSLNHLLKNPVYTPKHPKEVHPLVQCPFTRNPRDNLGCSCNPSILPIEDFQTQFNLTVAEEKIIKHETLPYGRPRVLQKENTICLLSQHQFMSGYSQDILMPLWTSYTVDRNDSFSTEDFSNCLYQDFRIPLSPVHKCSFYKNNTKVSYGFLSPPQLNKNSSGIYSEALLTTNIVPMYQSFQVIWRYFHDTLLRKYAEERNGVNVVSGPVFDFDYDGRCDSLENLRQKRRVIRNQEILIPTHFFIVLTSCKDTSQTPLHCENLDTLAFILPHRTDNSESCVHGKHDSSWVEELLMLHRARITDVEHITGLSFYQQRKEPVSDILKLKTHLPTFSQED
In short: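 Assay on intact human osteocarcinoma HTB-85 (SaOS-2) cells as native NPP1 source, in 0.5 mL incubation mixture. pNP-TMP is added to 100 μM final with inhibitor at 100 μM. After 20 min, p-nitrophenol is read at 410 nm. Substrate alone is set as 100%. Three experiments in triplicate.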

[3] = target: T1, Ectonucleotide pyrophosphatase/phosphodiesterase family member 1 (Homo sapiens); assay: Inhibition of human NPP1 using pNP-TMP as substrate at 100 uM after 20 mins by reversed-phase HPLC analysis
[4] = target: T2, Ectonucleoside triphosphate diphosphohydrolase 3 (Homo sapiens) (UniProt O75355); assay: Inhibition of human NTPDase-3 using ATP as substrate assessed as inorganic phosphate release at 100 uM after 15 mins relative to control
T2 sequence (whole entry): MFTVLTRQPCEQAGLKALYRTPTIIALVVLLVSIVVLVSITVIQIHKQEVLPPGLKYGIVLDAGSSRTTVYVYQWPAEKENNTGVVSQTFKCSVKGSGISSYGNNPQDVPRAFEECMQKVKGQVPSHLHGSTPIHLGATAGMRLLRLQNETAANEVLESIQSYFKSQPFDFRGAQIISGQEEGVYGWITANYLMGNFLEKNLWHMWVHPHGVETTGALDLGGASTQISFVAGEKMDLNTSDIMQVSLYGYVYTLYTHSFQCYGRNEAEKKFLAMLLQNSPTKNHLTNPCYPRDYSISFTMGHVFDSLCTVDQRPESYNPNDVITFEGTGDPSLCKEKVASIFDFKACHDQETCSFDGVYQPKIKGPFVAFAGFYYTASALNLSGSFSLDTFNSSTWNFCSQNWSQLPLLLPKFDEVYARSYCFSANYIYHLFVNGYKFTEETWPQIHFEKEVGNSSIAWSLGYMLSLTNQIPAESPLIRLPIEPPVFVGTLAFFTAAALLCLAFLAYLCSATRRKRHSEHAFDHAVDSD
In short: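 Protein extracts are from COS-7 cells transiently transfected with human NTPDase1, 2, 3 or 8. Extract is preincubated for 3 min at 37 °C in Tris–Ringer buffer (pH 7.3). […] Three experiments in triplicate.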

[5] = target: T3, P2Y purinoceptor 11 (Homo sapiens) (UniProt Q96G91); assay: Agonist activity at human P2Y11 receptor expressed in human 1321N1 cells assessed as increase of intracellular calcium level after 30 mins using fura-2 AM by fluorescence assay relative to ATP; format: functional, cell-based
T3 sequence (whole entry): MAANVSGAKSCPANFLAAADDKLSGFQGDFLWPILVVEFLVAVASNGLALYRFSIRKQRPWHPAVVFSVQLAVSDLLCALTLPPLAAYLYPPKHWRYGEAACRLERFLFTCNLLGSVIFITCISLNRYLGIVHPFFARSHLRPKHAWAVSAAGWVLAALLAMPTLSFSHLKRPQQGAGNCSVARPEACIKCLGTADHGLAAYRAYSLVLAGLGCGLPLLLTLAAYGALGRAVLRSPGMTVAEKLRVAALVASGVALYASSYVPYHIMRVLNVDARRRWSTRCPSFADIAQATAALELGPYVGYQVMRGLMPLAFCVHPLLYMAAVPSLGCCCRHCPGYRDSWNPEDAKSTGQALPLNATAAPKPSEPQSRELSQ

[6] = target: T4, Ectonucleotide pyrophosphatase/phosphodiesterase family member 1 (Homo sapiens, UniProt P22413); assay: Mixed type inhibition of human NPP1 using pNP-TMP as substrate after 20 mins by Dixon and Cornish-Bowden method
T4 sequence (P22413 whole entry): T1 sequence (whole entry)
In short: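 Human NPP1 (COS-7 lysate) is tested with pNP-TMP hydrolysis at 37 °C in pH 8.5 Tris buffer, reading p-nitrophenol at […]. Substrate is 25, 50 and 100 μM, and inhibitor is 0, 25, 50 and 100 μM. Inhibition type, Ki and Ki′ (EIS complex dissociation constant) come from Dixon and Cornish–Bowden plots of three independent experiments.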

Structure (SMILES) | Activity [1] | inhibition [2] | inhibition [3] | inhibition [4] | fold change (FC) [5] | pIC50 [6] | pKi [6]
Nc1ncnc2c1ncn2[C@@H]1O[C@H](COP(=O)(O)CP(=O)(O)OP(O)(O)=S)[C@@H](O)[C@H]1O | inactive | Active | > 90% | 40.2% | 6.7 | – | –
Nc1ncnc2c1ncn2[C@@H]1O[C@H](CO[P@@](O)(=S)OP(=O)(O)C(Cl)(Cl)P(=O)(O)O)[C@@H](O)[C@H]1O | inactive | Active | > 90% | 18.7% | 2.2 | 4.51 | 4.82
Nc1ncnc2c1ncn2[C@@H]1O[C@H](CO[P@@](O)(=S)OP(=O)(O)CP(=O)(O)O)[C@@H](O)[C@H]1O | inactive | Active | > 90% | 24% | 7.4 | 4.73 | 5.89
Nc1ncnc2c1ncn2[C@@H]1O[C@H](CO[P@](O)(=S)OP(=O)(O)C(Cl)(Cl)P(=O)(O)O)[C@@H](O)[C@H]1O | inactive | Active | > 90% | 21.8% | – | 6.22 | 6.16
Nc1ncnc2c1ncn2[C@@H]1O[C@H](CO[P@](O)(=S)OP(=O)(O)CP(=O)(O)O)[C@@H](O)[C@H]1O | inactive | Active | > 90% | 26.8% | – | 4.79 | 5.35
